Screens: PubChem, The Scripps Research Institute Molecular Screening Center
Most compounds without a hit are left out; they make up all but 2% or so of the library.
STAT1 blocker: inhibitors of IFN-gamma induced STAT1 signaling; NIH 3T3 STAT1-luciferase reporter, luminescence; inhibition, % at 5.5 µM; 200,000 compounds, 0.35% hits;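 active = inhibition above a set limit, the mean inhibition across all tested compounds plus 3 SD, cut at about 34% in these data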;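 note: 0% = IFN-gamma with DMSO and 100% = IFN-gamma with 300 µM nifuroxazide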
STAT3 inh: STAT3 signaling inhibition; U3A cells, IL-6 STAT3-luciferase reporter, luminescence; host cell line lacks STAT1; inhibition, % at 5.5 µM; 190,000 compounds, 0.89% hits; AID 862;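 active = inhibition above the mean inhibition across all screened compounds plus 3 SD, cut at about 44% in these data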;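 note: 0% = DMSO only wells and 100% = 100 µM nifuroxazide control wells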
STAT3 act: activators of IL-6 induced STAT3 signaling; U3A cells, IL-6 STAT3-luciferase reporter, luminescence; 100% = signal with IL-6 EC80 alone; activation (% of control), % at 5.6 µM; 190,000 compounds, 0.91% hits; AID 871;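 active = activation above the screen-wide mean of compound activation plus 3 SD, cut at about 130% in these data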;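 note: 0% = background luminescence of wells with medium and substrate only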
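Material: STAT3-luciferase reporter U3A cells. Controls: IL-6-treated wells, 100% activation. Read-out: % activation versus median of IL-6-stimulated wells. Probe or stimulus: IL-6 stimulus at 33 ng/mL final. Timing: compound 1 h, then IL-6 6 h at 37 °C. Signal: reporter luminescence signal.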
HSP90 inh: HSP90 refolding inhibition in rabbit reticulocyte lysate; luciferase refolding luminescence, 3 h; inhibition, % at 5.6 µM; 290,000 compounds, 0.91% hits;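 active = inhibition above the screen-wide mean plus 3 SD, computed separately per campaign, cut at about 16% in these data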;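 note: 0% = DMSO wells and 100% = 60 µM geldanamycin wells; inhibitors lower the luminescence because luciferase stays unfolded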
HSP90 inh confirm: confirmation of HSP90 inhibitors; shares compounds with HSP90 inh; rabbit reticulocyte lysate, luciferase refolding luminescence, 3 h; inhibition, % at 5.9 µM; 2,300 compounds, 64% hits; AID 1846; in the data active = inhibition above about 18%;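 note: 0% = vehicle wells and 100% = reference inhibitor wells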
FLuc counter: blocks native firefly luciferase in HSP90 counter-screen; AID 1847; shares compounds with HSP90 inh; 2,300 compounds, 48% hits; purified native firefly luciferase, luminescence; inhibition, % at 5.9 µM;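 active = inhibition above the mean inhibition of all tested sample wells plus 3 SD, cut at about 10% in these data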;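 note: 0% = DMSO with luciferase and 100% = wells lacking luciferase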
Target sequence (P08659 whole entry, looked up): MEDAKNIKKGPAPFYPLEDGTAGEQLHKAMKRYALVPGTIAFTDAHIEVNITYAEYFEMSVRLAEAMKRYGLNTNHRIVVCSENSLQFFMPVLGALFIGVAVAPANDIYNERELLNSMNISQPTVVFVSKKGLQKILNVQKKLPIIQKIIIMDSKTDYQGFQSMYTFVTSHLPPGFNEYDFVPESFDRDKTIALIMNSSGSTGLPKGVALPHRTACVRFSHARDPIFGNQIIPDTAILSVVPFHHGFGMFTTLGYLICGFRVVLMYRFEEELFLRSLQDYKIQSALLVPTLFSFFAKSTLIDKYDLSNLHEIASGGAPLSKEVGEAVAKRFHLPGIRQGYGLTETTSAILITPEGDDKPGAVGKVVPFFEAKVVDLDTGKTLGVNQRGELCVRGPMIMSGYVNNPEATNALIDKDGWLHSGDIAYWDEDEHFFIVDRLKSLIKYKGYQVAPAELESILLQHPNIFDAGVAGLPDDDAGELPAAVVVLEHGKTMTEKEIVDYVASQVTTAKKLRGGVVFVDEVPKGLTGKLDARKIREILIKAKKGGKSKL
The depositor's hits bear a star; . = not tested or not shown.

SMILES	STAT1 blocker	STAT3 inh	STAT3 act	HSP90 inh	HSP90 inh confirm	FLuc counter
CC(=O)N[C@@H]1[C@@H](O)[C@@H]2OC(c3ccccc3)OC[C@H]2O[C@@H]1N=[N+]=[N-] (some centres not stated)	.	.	.	-1.2	.	.
COc1ccc(-c2cn3c(C)c(C(=O)NCCN4CCOCC4)sc3n2)cc1	-1.3	-34.4	131.8	72.7*	69.0*	-2.0
COc1ccc(Br)cc1/C=N/Nc1cccc(C(=O)O)c1	-8.6	-9.8	103.8	3.7	.	.
CC(C)(C)c1ccc(S(=O)(=O)/N=C2\C=C(NS(=O)(=O)c3ccccc3)C(=O)c3ccccc32)cc1	.	.	.	-1.2	.	.
COc1ccc(-c2noc(CNC(=O)CCN3C(=O)[C@H]4CC=CC[C@H]4C3=O)n2)cc1	.	.	.	-3.0	.	.
CCOC(=O)C1CCCN(C(=O)c2sc3nc(-c4ccc(OC)cc4)cn3c2C)C1 (configuration not stated)	-1.1	-21.8	121.2	46.4*	45.4*	-7.2
Cc1[nH]c2ccccc2c1C(C#N)(C#N)C1C(=O)c2ccccc2C1=O	.	.	.	77.1*	78.8*	-24.4
C=CCOc1ccccc1CNc1ccc2c(c1)OCCO2	42.6*	70.4*	43.9	66.6*	73.4*	69.5*
Oc1ccc(Br)cc1CNc1cccc2cccnc12	.	.	.	25.4*	1.8	0.5
O=C(CN(C(=O)CCC(=O)Nc1nccs1)c1cccc(F)c1)NCc1ccccc1	.	.	.	5.6	.	.
CC1CCCC(NC(=O)C2CC(=O)N(Cc3ccccc3)C2)C1C (configuration not stated)	.	.	.	0.7	.	.
Cc1cc(-c2ccccc2)c2c(=O)[nH][nH]c2n1	-10.8	-7.7	108.9	18.3*	-8.1	-16.6
O=C(C[n+]1ccn(-c2ccccc2)c1)c1ccc([N+](=O)[O-])cc1	.	.	.	2.8	.	.
Cn1ncc(Cl)c1C(=O)N1CCN(C23CC4CC(CC(C4)C2)C3)CC1	.	.	.	2.9	.	.
COc1cccc(CNc2cccc3cccnc23)c1O	3.9	-9.2	109.6	20.3*	-11.1	-30.2
O=C(CSc1nnc(-c2ccccc2)o1)N1CCCCC1	.	.	.	20.9*	2.3	-19.0
COc1ccc(/C=N\Nc2ccccn2)c(OC)c1	.	.	.	-2.5	.	.
Cc1ccc(-c2cc(-c3ccccc3Cl)[nH]n2)c(O)c1	-2.5	-17.5	118.4	-0.9	.	.
CCn1c(C)cc(/C=C2/NC(=O)N(c3ccccc3)C2=O)c1C	-78.1	0.2	101.2	30.9*	6.7	-16.1
O=C(Nc1cccc(O)c1)c1cc(-c2cccs2)on1	.	.	.	30.6*	63.7*	57.0*
C/C(=N\Nc1ccc(C(=O)O)cc1)c1ccc2c(c1)Nc1ccccc1S2	.	.	.	24.2*	28.3*	-28.7
COc1ccc(N(C(=O)c2ccco2)S(=O)(=O)c2ccc(F)cc2)cc1	5.9	11.9	93.0	16.9*	-0.5	-3.7
O=C(c1ccc(S(=O)(=O)Nc2ccc(F)cc2)cc1)N1CCN(c2ccccn2)CC1	27.6	29.4	81.6	-2.2	.	.
Cc1ccc(S(=O)(=O)NCCc2cccs2)cc1	.	.	.	6.4	.	.
CCOc1ccc(OCC(=O)Nc2nccs2)cc1	60.7*	95.3*	21.3	54.0*	77.3*	69.8*
SMILES	STAT1 blocker	STAT3 inh	STAT3 act	HSP90 inh	HSP90 inh confirm	FLuc counter
Cc1c(C(=O)Nc2ccc3c(c2)OCCO3)cnn1C	.	.	.	34.9*	56.8*	60.3*
O=C(Nc1cccc(C(=O)O)c1)Nc1ccc2c(c1)OCO2	.	.	.	86.0*	96.0*	91.1*
[O-]/[N+](=C\c1ccco1)c1ccc(Cl)cc1	.	.	.	41.9*	82.1*	-34.7
COc1ccc(N2CCN(C(=O)NC3CC(=O)N(c4ccc(OC)cc4)C3)CC2)cc1 (configuration not stated)	-0.9	5.9	101.5	-5.0	.	.
Cc1c(C(=O)N2CCc3ccccc3C2)sc2nc(-c3ccccc3)cn12	-0.6	2.1	100.9	3.8	.	.
CSCC[C@H](NC(=O)C1CCN(S(=O)(=O)c2ccccc2)CC1)C(=O)NC1CC1	.	.	.	0.1	.	.
COc1cc(C2NC(=O)NC(c3ccccc3)=C2C(C)=O)c(Br)c(Br)c1O (configuration not stated)	.	.	.	17.9*	-0.5	-2.3
O=C(c1cc(-c2ccc(O)cc2)on1)N1CCCCCC1	.	.	.	12.3	.	.
CCCCOc1ccc(-c2cn3ccccc3n2)cc1[N+](=O)[O-]	-35.4	-1.7	101.7	-0.3	.	.
CC1(C)CC2CC(C)(CN2S(=O)(=O)c2ccc(C(=O)Nc3ccc(S(=O)(=O)N4CCOCC4)cc3)cc2)C1 (configuration not stated)	14.9	35.7	69.2	6.0	.	.
